Calls of active or inactive are those of the source. The rule behind the calls is not given here.
How the values were obtained:
[1] = Binding affinity to HP duplex DNA 1 (unknown origin) containing c-Myc P2 promoter sequence incubated for 12 hrs at 37 degC in presence of 50 mM pH 7.2 HEPES buffer containing 10 mM MgCl2, 100 mM NaCl and 10% sucrose
[2] = (§1) Binding affinity to fluorescently-labeled mismatched HP duplex DNA 3 (unknown origin) containing HIV2 nef gene assessed as formation of stable triplexes at 100 uM incubated for 12 hrs at 37 degC in presence of 50 mM pH 7.2 HEPES buffer containing 10 mM MgCl2, 100 mM NaCl and 10% sucrose by gel mobility shift assay
Method in brief: (§2)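 Triplex formation by gel shift. Oligonucleotide at 100 µM was mixed with fluorescently labeled hairpin duplex at 40 nM in 50 mM HEPES (pH 7.2), 10 mM MgCl2, 100 mM NaCl and 10% sucrose for 12 h at 37 °C. Complexes were resolved on a 15% nondenaturing polyacrylamide gel.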

[3] = Binding affinity to fluorescently-labeled HP duplex DNA 2 (unknown origin) containing HIV2 nef gene assessed as formation of stable triplexes at 40 uM in presence of 40 uM RNA 1 (5'-CACCACCACCACC-3') by gel mobility shift assay
[4] = as §1, with “DNA 5” for “DNA 3”; method in brief: as §2
[5] = as §1, with “DNA 4” for “DNA 3”; method in brief: as §2
[6] = as §1, with “DNA 8” for “DNA 3”; method in brief: as §2
[7] = Binding affinity to HP duplex DNA 2 (unknown origin) containing HIV2 nef gene sequence incubated for 12 hrs at 37 degC in presence of 50 mM pH 7.2 HEPES buffer containing 10 mM MgCl2, 100 mM NaCl and 10% sucrose
Method in brief: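 Oligonucleotide binding to a 5'-FAM-labeled hairpin duplex bearing the HIV2 nef sequence. Incubation was 12 h at 37 °C in 50 mM HEPES (pH 7.2) with 10 mM MgCl2, 100 mM NaCl and 10% sucrose. Kd reported in µM.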

[8] = Binding affinity to fluorescently-labeled HP duplex DNA 2 (unknown origin) containing HIV2 nef gene assessed as formation of stable triplexes at 40 uM by gel mobility shift assay
[9] = Binding affinity to HP duplex DNA 2 (unknown origin) containing HIV2 nef gene sequence incubated for 12 hrs at 37 degC in presence of 50 mM pH 7.2 HEPES buffer containing 10 mM MgCl2, 100 mM KCl and 10% sucrose
[10] = as §1, with “DNA 6” for “DNA 3”; method in brief: as §2
[11] = as §1, with “fluorescently-labeled” for “fluorescently-labeled mismatched”, “DNA 2” for “DNA 3”; method in brief: as §2
[12] = as §1, with “DNA 7” for “DNA 3”; method in brief: as §2

SMILES	Kd [1] [nM]	Activity [2]	Activity [3]	Activity [4]	Activity [5]	Kd [6] [nM]	Kd [7] [nM]	Activity [8]	Kd [9] [nM]	Activity [10]	Activity [11]	Activity [12]
Cc1cn([C@H]2C[C@H](OP(=O)(O)OC[C@H]3O[C@@H](n4cnc5c(=S)[nH]c(N)nc54)C[C@@H]3OP(=O)(O)OC[C@H]3O[C@@H](n4cnc5c(=S)[nH]c(N)nc54)C[C@@H]3OP(=O)(O)OC[C@H]3O[C@@H](n4cnc5c(=S)[nH]c(N)nc54)C[C@@H]3OP(=O)(O)OC[C@H]3O[C@@H](n4cc(C)c(=O)[nH]c4=O)C[C@@H]3OP(=O)(O)OC[C@H]3O[C@@H](n4cnc5c(=S)[nH]c(N)nc54)C[C@@H]3OP(=O)(O)OC[C@H]3O[C@@H](n4cnc5c(=S)[nH]c(N)nc54)C[C@@H]3OP(=O)(O)OC[C@H]3O[C@@H](n4cnc5c(=S)[nH]c(N)nc54)C[C@@H]3OP(=O)(O)OC[C@H]3O[C@@H](n4cc(C)c(=O)[nH]c4=O)C[C@@H]3OP(=O)(O)OC[C@H]3O[C@@H](n4cnc5c(=S)[nH]c(N)nc54)C[C@@H]3OP(=O)(O)OC[C@H]3O[C@@H](n4cnc5c(=O)[nH]c(N)nc54)[C@H](O)[C@@H]3O)[C@@H](CO)O2)c(=O)[nH]c1=O	7300											
Cc1cn([C@H]2C[C@H](OP(=O)(O)OC[C@H]3O[C@@H](n4cnc5c(=S)[nH]c(N)nc54)C[C@@H]3OP(=O)(O)OC[C@H]3O[C@@H](n4cnc5c(=S)[nH]c(N)nc54)C[C@@H]3OP(=O)(O)OC[C@H]3O[C@@H](n4cnc5c(=S)[nH]c(N)nc54)C[C@@H]3OP(=O)(O)OC[C@H]3O[C@@H](n4cc(C)c(=S)[nH]c4=O)C[C@@H]3OP(=O)(O)OC[C@H]3O[C@@H](n4cnc5c(=S)[nH]c(N)nc54)C[C@@H]3OP(=O)(O)OC[C@H]3O[C@@H](n4cnc5c(=S)[nH]c(N)nc54)C[C@@H]3OP(=O)(O)OC[C@H]3O[C@@H](n4cnc5c(=S)[nH]c(N)nc54)C[C@@H]3OP(=O)(O)OC[C@H]3O[C@@H](n4cc(C)c(=S)[nH]c4=O)C[C@@H]3OP(=O)(O)OC[C@H]3O[C@@H](n4cnc5c(=S)[nH]c(N)nc54)C[C@@H]3OP(=O)(O)OC[C@H]3O[C@@H](n4cnc5c(=O)[nH]c(N)nc54)[C@H](O)[C@@H]3O)[C@@H](CO)O2)c(=O)[nH]c1=S	670											
Cc1cn([C@H]2C[C@H](OP(=O)(O)OC[C@H]3O[C@@H](n4cnc5c(=O)[nH]c(N)nc54)[C@H](O)[C@@H]3O)[C@@H](COP(=O)(O)O[C@H]3C[C@H](n4cnc5c(=S)[nH]c(N)nc54)O[C@@H]3COP(=O)(O)O[C@H]3C[C@H](n4cnc5c(=S)[nH]c(N)nc54)O[C@@H]3COP(=O)(O)O[C@H]3C[C@H](n4cc(C)c(=S)[nH]c4=O)O[C@@H]3COP(=O)(O)O[C@H]3C[C@H](n4cnc5c(=S)[nH]c(N)nc54)O[C@@H]3COP(=O)(O)O[C@H]3C[C@H](n4cnc5c(=S)[nH]c(N)nc54)O[C@@H]3COP(=O)(O)O[C@H]3C[C@H](n4cc(C)c(=S)[nH]c4=O)O[C@@H]3COP(=O)(O)O[C@H]3C[C@H](n4cnc5c(=S)[nH]c(N)nc54)O[C@@H]3COP(=O)(O)O[C@H]3C[C@H](n4cnc5c(=S)[nH]c(N)nc54)O[C@@H]3COP(=O)(O)O[C@H]3C[C@H](n4cc(C)c(=S)[nH]c4=O)O[C@@H]3COP(=O)(O)O[C@H]3C[C@H](n4cnc5c(=S)[nH]c(N)nc54)O[C@@H]3COP(=O)(O)O[C@H]3C[C@H](n4cnc5c(=S)[nH]c(N)nc54)O[C@@H]3CO)O2)c(=O)[nH]c1=O		inactive	Active	inactive	inactive	> 100000	400	Active	200	inactive	Active	inactive

From ChEMBL document CHEMBL2311479, “Remarkable stabilization of antiparallel DNA triplexes by strong stacking effects of consecutively modified nucleobases containing thiocarbonyl groups” (Bioorg Med Chem Lett, 2013)
